Test results as given in ChEMBL document CHEMBL4433215, “SAR Studies and Biological Characterization of a Chromen-4-one Derivative as an Anti-Trypanosoma brucei Agent” (ACS Med Chem Lett, 2019).
One block for each molecule: values may come before it.

Experiments:
786-0 = experiment: Mitochondrial toxicity in human 786-O cells at 10 uM after 6 hrs by MitoTracker Red chloromethyl-X-rosamine based assay; format: cell-based; conditions: 786-0, 6 h
[1] = Cytotoxicity against human THP1 cells by MTT assay; format: cell-based, THP-1
Trypanosoma brucei [2] = experiment: Antitrypanosomal activity against Trypanosoma brucei bloodstream form after 72 hrs by resazurin dye-based assay relative to control; format: functional, organism-based
How it was run: (§1)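 T. brucei bloodstream forms were screened first. Compounds giving over 70% parasite growth inhibition then went to a full dose–response curve to derive EC50. Pentamidine was the reference.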

Trypanosoma brucei [3] = experiment: Antitrypanosomal activity against Trypanosoma brucei bloodstream form assessed as parasite growth inhibition at 10 uM after 72 hrs by resazurin dye-based assay relative to control; format: functional; conditions: read-out: GI; how it was run: as §1
[4] = biological target: T1, Voltage-gated inwardly rectifying potassium channel KCNH2 (Homo sapiens, UniProt Q12809); experiment: Inhibition of human ERG at 10 uM after 2 hrs by fluorescence polarization assay
T1 sequence (Q12809 whole entry): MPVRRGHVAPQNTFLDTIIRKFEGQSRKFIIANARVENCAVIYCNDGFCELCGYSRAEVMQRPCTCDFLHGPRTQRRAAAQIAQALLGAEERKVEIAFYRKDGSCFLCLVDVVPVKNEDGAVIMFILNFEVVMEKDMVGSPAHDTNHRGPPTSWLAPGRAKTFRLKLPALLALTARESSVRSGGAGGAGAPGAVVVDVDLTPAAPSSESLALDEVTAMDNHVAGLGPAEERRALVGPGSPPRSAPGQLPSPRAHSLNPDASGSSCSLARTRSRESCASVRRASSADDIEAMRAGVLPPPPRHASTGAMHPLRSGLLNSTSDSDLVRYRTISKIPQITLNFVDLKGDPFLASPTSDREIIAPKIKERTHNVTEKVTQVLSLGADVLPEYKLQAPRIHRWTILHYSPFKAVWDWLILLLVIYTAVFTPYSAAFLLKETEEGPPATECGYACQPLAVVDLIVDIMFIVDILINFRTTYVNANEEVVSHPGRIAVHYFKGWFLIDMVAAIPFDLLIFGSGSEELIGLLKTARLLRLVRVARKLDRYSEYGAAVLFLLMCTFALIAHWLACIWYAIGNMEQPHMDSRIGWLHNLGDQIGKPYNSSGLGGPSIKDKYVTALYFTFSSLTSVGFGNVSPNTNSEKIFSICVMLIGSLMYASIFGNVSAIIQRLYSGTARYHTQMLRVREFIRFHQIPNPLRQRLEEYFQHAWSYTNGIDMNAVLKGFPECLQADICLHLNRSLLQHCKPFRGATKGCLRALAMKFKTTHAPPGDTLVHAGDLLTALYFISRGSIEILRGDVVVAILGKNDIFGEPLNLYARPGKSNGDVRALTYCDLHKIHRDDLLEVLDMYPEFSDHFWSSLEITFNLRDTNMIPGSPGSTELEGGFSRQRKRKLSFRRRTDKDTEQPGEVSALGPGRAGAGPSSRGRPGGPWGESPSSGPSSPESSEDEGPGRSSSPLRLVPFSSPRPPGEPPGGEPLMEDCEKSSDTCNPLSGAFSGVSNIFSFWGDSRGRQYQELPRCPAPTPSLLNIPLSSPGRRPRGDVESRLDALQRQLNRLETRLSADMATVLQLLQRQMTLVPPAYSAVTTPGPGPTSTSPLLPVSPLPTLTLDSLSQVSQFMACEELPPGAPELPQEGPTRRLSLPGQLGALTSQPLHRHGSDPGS
How it was run: (§2)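 Single-concentration screen at 10 μM within an early in vitro ADME-tox panel, covering cytotoxicity in A549 cells and hERG inhibition.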

[5] = Selectivity index, ratio of CC50 for cytotoxicity against human THP1 cells to EC50 for antitrypanosomal activity against Trypanosoma brucei bloodstream form; format: toxicity, cell-based; conditions: read-out: Ratio CC50/EC50
[6] = Cytotoxicity against human A549 cells assessed as cell growth at 10 uM after 48 hrs by cell-titer-Glo assay relative to control; format: cell-based; conditions: read-out: Activity; how it was run: as §2
Albumin [7] = biological target: T2, Albumin (Homo sapiens, UniProt P02768); experiment: Binding affinity to HSA assessed as monomer/HSA equilibrium binding constant at 11.25 uM by spectroflurometry; format: ADME; conditions: isolated protein
T2 sequence (P02768 whole entry): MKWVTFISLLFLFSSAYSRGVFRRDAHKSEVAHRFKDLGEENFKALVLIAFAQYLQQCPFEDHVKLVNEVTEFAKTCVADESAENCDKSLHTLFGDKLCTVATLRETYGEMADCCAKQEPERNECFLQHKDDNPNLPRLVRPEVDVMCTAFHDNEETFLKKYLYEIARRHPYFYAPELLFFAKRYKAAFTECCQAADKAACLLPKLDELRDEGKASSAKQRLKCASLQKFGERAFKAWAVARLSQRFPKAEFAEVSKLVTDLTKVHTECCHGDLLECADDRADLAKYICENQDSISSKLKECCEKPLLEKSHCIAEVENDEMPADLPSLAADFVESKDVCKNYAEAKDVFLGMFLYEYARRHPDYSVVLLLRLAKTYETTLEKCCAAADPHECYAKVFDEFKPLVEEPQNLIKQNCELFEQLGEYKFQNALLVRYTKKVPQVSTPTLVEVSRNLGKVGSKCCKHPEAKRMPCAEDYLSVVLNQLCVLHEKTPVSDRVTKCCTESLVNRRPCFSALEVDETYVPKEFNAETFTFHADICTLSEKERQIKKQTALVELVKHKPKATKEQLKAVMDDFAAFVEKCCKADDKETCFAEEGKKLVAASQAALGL
How it was run: (§3)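 Compound in aqueous phosphate buffer, pH 8, at 1.25 to 11.25 μM. Absorption and fluorescence emission spectra were recorded without and with human serum albumin (HSA), with HSA added stepwise. The monomer/dimer equilibrium constant was obtained by fitting the absorption data at 20 °C.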

[8] = Tmax in BALB/c mouse at 1 mg/kg, iv by LC-MS/MS analysis; format: ADME, organism-based; conditions: in vivo
How it was run: (§4)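 BALB/c mice were dosed IV at 1 mg/kg or orally at 20 mg/kg. Plasma Cmax, Tmax, total AUC and half-life were determined for each route.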

[9] = Cmax in BALB/c mouse at 1 mg/kg, iv by LC-MS/MS analysis; format: ADME, organism-based; design: dose 1 mg/kg, route intravenous; conditions: in vivo; how it was run: as §4
[10] = Tmax in BALB/c mouse at 20 mg/kg, po by LC-MS/MS analysis; format: ADME, organism-based; conditions: in vivo; how it was run: as §4
[11] = Total AUC in BALB/c mouse at 1 mg/kg, iv by LC-MS/MS analysis; format: ADME, organism-based; design: dose 1 mg/kg, time AUCmax, route intravenous; conditions: in vivo; how it was run: as §4
Albumin [12] = biological target: T2, Albumin; experiment: Binding affinity to HSA assessed as emission maxima for HSA-complexed monomer at 1.25 uM to 11.25 uM by spectroflurometry; format: ADME; conditions: isolated protein; how it was run: as §3
Cytochrome P450 2D6 = Cytochrome P450 2D6 (Homo sapiens, UniProt P10635); experiment: Inhibition of recombinant human microsomal CYP2D6 expressed in baculovirus infected BTI-TN-5B1-4 cell microsomes using CYP/Luciferin as substrate pre-incubated for 30 mins followed by NADPH regeneration mixture addition and measured after 30 mins by Promega P450-Glo assay; format: ADME
Chain of Cytochrome P450 2D6 (P10635 whole entry): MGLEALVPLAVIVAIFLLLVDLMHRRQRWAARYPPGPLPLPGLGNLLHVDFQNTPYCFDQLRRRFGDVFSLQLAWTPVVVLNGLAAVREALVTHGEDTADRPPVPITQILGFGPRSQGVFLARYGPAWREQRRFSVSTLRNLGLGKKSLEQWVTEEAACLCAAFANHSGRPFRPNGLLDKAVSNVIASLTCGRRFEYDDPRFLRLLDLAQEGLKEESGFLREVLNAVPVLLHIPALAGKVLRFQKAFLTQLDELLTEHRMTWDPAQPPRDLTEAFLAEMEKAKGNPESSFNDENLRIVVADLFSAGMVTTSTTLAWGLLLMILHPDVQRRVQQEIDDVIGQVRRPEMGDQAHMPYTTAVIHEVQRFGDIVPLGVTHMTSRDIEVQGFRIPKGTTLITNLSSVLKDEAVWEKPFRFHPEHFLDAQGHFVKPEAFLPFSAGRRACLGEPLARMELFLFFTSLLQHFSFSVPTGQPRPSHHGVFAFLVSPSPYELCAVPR

[13] = Cmax in BALB/c mouse at 20 mg/kg, po by LC-MS/MS analysis; format: ADME, organism-based; design: dose 20 mg/kg, route oral; conditions: in vivo; how it was run: as §4
[14] = Half life in BALB/c mouse at 1 mg/kg, iv by LC-MS/MS analysis; format: ADME, organism-based; conditions: in vivo; how it was run: as §4
[15] = Aggregation behavior in phosphate buffer at pH 8 assessed as dimerization equilibrium constant at 1.25 uM to 11.25 uM by UV-visible spectrophotometry; format: physicochemical; conditions: pH 8, 1.25 µM; how it was run: as §3
[16] = Half life in BALB/c mouse at 20 mg/kg, po by LC-MS/MS analysis; format: ADME, organism-based; conditions: in vivo; how it was run: as §4
Cytochrome P450 2C19 = Cytochrome P450 2C19 (Homo sapiens, UniProt P33261); experiment: Inhibition of recombinant human microsomal CYP2C19 expressed in baculovirus infected BTI-TN-5B1-4 cell microsomes using CYP/Luciferin as substrate pre-incubated for 30 mins followed by NADPH regeneration mixture addition and measured after 30 mins by Promega P450-Glo assay; format: ADME
Chain of Cytochrome P450 2C19 (P33261 whole entry): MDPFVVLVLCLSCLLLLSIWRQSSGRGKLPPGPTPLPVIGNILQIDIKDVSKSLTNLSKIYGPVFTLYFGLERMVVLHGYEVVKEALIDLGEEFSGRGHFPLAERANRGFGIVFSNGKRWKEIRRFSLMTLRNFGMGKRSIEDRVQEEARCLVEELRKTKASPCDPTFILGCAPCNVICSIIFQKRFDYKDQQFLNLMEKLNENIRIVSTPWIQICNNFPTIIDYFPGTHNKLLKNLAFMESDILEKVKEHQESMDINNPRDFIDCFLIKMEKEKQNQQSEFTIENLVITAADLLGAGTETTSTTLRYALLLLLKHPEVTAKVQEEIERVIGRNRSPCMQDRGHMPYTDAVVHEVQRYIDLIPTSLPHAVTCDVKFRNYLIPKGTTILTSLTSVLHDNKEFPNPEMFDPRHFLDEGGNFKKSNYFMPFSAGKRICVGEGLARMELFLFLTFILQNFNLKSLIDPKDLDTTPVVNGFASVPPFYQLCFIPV

[17] = biological target: T1, Voltage-gated inwardly rectifying potassium channel KCNH2; experiment: Inhibition of human ERG after 2 hrs by fluorescence polarization assay
Albumin [18] = biological target: T2, Albumin; experiment: Binding affinity to HSA assessed as emission maxima for aggregate at 1.25 uM to 11.25 uM by spectroflurometry; format: ADME; conditions: isolated protein; how it was run: as §3
Cytochrome P450 3A4 = Cytochrome P450 3A4 (Homo sapiens, UniProt P08684); experiment: Inhibition of recombinant human microsomal CYP3A4 expressed in baculovirus infected BTI-TN-5B1-4 cell microsomes using CYP/Luciferin as substrate pre-incubated for 30 mins followed by NADPH regeneration mixture addition and measured after 30 mins by Promega P450-Glo assay; format: ADME
Chain of Cytochrome P450 3A4 (P08684 whole entry): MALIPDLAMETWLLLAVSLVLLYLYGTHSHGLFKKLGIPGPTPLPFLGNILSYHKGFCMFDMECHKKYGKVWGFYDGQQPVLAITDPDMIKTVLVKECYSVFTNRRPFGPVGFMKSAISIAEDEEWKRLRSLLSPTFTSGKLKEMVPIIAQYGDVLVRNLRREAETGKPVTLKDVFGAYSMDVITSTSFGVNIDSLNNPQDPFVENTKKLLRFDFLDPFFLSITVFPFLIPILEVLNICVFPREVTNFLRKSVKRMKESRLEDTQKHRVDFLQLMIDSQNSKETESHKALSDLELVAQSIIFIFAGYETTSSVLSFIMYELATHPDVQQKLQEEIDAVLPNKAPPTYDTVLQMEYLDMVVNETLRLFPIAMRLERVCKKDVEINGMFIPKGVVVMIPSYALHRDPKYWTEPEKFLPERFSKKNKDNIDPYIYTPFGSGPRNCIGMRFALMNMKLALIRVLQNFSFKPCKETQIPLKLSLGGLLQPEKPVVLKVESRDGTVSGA

Albumin [19] = biological target: T2, Albumin; experiment: Binding affinity to HSA assessed as absorption maxima for aggregate at 1.25 uM to 11.25 uM by UV-visible spectrophotometry; format: ADME; conditions: isolated protein; how it was run: as §3
Albumin [20] = biological target: T2, Albumin; experiment: Binding affinity to HSA assessed as absorption maxima for free monomer at 1.25 uM to 11.25 uM by UV-visible spectrophotometry; format: ADME; conditions: isolated protein; how it was run: as §3
Cytochrome P450 1A2 = biological target: T3, Cytochrome P450 1A2 (Homo sapiens, UniProt P05177); experiment: Inhibition of recombinant human microsomal CYP1A2 expressed in baculovirus infected BTI-TN-5B1-4 cell microsomes using CYP/Luciferin as substrate pre-incubated for 30 mins followed by NADPH regeneration mixture addition and measured after 30 mins by Promega P450-Glo assay; format: ADME
T3 sequence (P05177 whole entry): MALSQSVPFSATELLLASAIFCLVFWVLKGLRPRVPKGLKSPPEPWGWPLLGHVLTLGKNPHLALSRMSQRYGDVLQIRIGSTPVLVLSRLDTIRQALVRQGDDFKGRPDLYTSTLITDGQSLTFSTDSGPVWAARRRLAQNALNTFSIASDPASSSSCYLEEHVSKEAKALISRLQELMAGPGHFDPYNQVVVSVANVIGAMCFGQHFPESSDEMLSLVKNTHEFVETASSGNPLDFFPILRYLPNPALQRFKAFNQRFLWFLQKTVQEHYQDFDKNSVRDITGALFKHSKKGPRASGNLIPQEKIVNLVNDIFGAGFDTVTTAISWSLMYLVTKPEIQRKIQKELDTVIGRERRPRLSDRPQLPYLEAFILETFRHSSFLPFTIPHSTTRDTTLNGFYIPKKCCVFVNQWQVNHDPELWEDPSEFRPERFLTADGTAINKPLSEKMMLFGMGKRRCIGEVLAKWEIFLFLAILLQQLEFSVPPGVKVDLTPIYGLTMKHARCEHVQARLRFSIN

hERG = experiment: Selectivity ratio of IC50 for inhibition of human ERG to EC50 for antitrypanosomal activity against Trypanosoma brucei bloodstream form; format: toxicity; conditions: read-out: Ratio IC50/EC50
Albumin [21] = biological target: T2, Albumin; experiment: Binding affinity to HSA assessed as emission maxima for free monomer at 1.25 uM to 11.25 uM by spectroflurometry; format: ADME; conditions: isolated protein; how it was run: as §3
[22] = Aggregation behavior in phosphate buffer at pH 8 assessed as increase in emission spectra at 1.25 uM to 11.25 uM by spectroflurometry; format: physicochemical; conditions: pH 8, 1.25 µM; how it was run: as §3
[23] = Total AUC in BALB/c mouse at 20 mg/kg, po by LC-MS/MS analysis; format: ADME, organism-based; design: dose 20 mg/kg, time AUCmax, route oral; conditions: in vivo; how it was run: as §4
Cytochrome P450 2C9 = Cytochrome P450 2C9 (Homo sapiens, UniProt P11712); experiment: Inhibition of recombinant human microsomal CYP2C9 expressed in baculovirus infected BTI-TN-5B1-4 cell microsomes using CYP/Luciferin as substrate pre-incubated for 30 mins followed by NADPH regeneration mixture addition and measured after 30 mins by Promega P450-Glo assay; format: ADME
Chain of Cytochrome P450 2C9 (P11712 whole entry): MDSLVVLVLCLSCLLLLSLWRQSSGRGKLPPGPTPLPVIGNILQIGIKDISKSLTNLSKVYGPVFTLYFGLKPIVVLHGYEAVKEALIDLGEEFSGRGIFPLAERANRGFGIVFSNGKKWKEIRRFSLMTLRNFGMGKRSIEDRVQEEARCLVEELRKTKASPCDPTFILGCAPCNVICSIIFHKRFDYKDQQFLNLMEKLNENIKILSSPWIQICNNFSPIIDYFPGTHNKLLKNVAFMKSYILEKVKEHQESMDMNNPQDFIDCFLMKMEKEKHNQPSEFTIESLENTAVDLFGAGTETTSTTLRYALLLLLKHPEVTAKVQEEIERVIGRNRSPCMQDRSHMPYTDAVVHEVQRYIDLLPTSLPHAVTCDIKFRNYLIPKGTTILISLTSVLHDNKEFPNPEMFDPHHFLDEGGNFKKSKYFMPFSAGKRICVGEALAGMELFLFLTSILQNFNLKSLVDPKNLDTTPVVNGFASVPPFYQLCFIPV

Albumin [24] = biological target: T2, Albumin; experiment: Binding affinity to HSA assessed as absorption maxima for HSA-complexed monomer at 1.25 uM to 11.25 uM by UV-visible spectrophotometry; format: ADME; conditions: isolated protein; how it was run: as §3
[25] = Aggregation behavior in phosphate buffer at pH 8 assessed as increase in absorption spectra at 1.25 uM to 11.25 uM by UV-visible spectrophotometry; format: physicochemical; conditions: pH 8, 1.25 µM; how it was run: as §3

EC50 (Trypanosoma brucei [2]): 2.9 µM
SMILES: O=c1c(O)c(-c2ccc3c(c2)OCO3)oc2ccccc12
Activity (786-0): Non-Toxic
CC50 [1]: 12.5 to 25 µM
inhibition of growth at 10 µM (Trypanosoma brucei [3]): 100%
inhibition (INH) [4]: Not Active
selectivity ratio [5]: 4

EC50 (Trypanosoma brucei [2]): 0.5 µM
SMILES: COc1ccc2c(=O)c(OC(=O)C(C)C)c(-c3ccc4c(c3)OCO4)oc2c1
Activity (786-0): Non-Toxic
CC50 [1]: < 12.5 µM
inhibition of growth at 10 µM (Trypanosoma brucei [3]): 98%
viability at 48 h, 10 µM [6]: < 0%
inhibition (INH) [4]: Not Active
selectivity ratio [5]: 24

EC50 (Trypanosoma brucei [2]): 0.4 µM
SMILES: Cc1ccc2c(=O)c(O)c(-c3ccc4c(c3)OCO4)oc2c1
Activity (786-0): Non-Toxic
CC50 [1]: 12.5 to 25 µM
inhibition of growth at 10 µM (Trypanosoma brucei [3]): 99%
inhibition (INH) [4]: Not Active
selectivity ratio [5]: 31

EC50 (Trypanosoma brucei [2]): > 10 µM
SMILES: CCOc1c(-c2ccc3c(c2)OCO3)oc2cc(OC)ccc2c1=O
Activity (786-0): Non-Toxic
CC50 [1]: 50 to 100 µM
inhibition of growth at 10 µM (Trypanosoma brucei [3]): 18%
inhibition (INH) [4]: Not Active

Kb (Albumin [7]): 2.5 ×10⁵ /M
Tmax [8]: 1 h
Cmax [9]: 1080 nM
Tmax [10]: 0.5 h
AUC [11]: 9.99 µM·h
Activity (Albumin [12]): 540 nm
IC50 (Cytochrome P450 2D6): 0.05 µM
Cmax [13]: 910 nM
half-life [14]: 19.8 h
Ke [15]: 1.8 ×10⁵ /M
half-life [16]: 45.4 h
IC50 (Cytochrome P450 2C19): 1.5 µM
Activity (Albumin [18]): 560 nm
IC50 (Cytochrome P450 3A4): 6 µM
Activity (Albumin [19]): 325 nm
Activity (Albumin [20]): 360 nm
IC50 (Cytochrome P450 1A2): 0.4 µM
Activity (Albumin [21]): 475 nm
Activity [22]: Active
AUC [23]: 8.65 µM·h
IC50 (Cytochrome P450 2C9): 1.6 µM
Activity (Albumin [24]): 360 nm
Activity [25]: Active
SMILES: COc1ccc2c(=O)c(O)c(-c3ccc4c(c3)OCO4)oc2c1
Activity (786-0): Non-Toxic
CC50 [1]: > 100 µM
IC50 [17]: > 100 µM
selectivity ratio (hERG): > 250
inhibition (INH) [4]: Not Active
selectivity ratio [5]: 250

EC50 (Trypanosoma brucei [2]): 0.3 µM
SMILES: COc1ccc2c(=O)c(OC(C)=O)c(-c3ccc4c(c3)OCO4)oc2c1
Activity (786-0): Non-Toxic
CC50 [1]: < 12.5 µM
inhibition of growth at 10 µM (Trypanosoma brucei [3]): 100%
inhibition (INH) [4]: Not Active
selectivity ratio [5]: 46

The next lines start with the molecule.

SMILES: O=c1c(O)c(-c2ccc3c(c2)OCO3)oc2ccc(F)cc12
Activity (786-0): Non-Toxic
CC50 [1]: 12.5 to 25 µM
inhibition of growth at 10 µM (Trypanosoma brucei [3]): 7%
inhibition (INH) [4]: Not Active

SMILES: COc1ccc2c(=O)c(OC(=O)C(C)(C)C)c(-c3ccc4c(c3)OCO4)oc2c1
Activity (786-0): Non-Toxic
CC50 [1]: > 100 µM
EC50 (Trypanosoma brucei [2]): 1.1 µM
inhibition of growth at 10 µM (Trypanosoma brucei [3]): 100%
inhibition (INH) [4]: Not Active
selectivity ratio [5]: > 92

SMILES: COc1ccc2c(=O)c(O)c(-c3ccc4c(c3)CCO4)oc2c1
Activity (786-0): Non-Toxic
CC50 [1]: 25 to 50 µM
EC50 (Trypanosoma brucei [2]): 3.1 µM
inhibition of growth at 10 µM (Trypanosoma brucei [3]): 100%
inhibition (INH) [4]: Not Active
selectivity ratio [5]: 8

SMILES: COc1ccc2c(=O)c(OC(=O)N(C)C)c(-c3ccc4c(c3)OCO4)oc2c1
Activity (786-0): Non-Toxic
CC50 [1]: > 100 µM
EC50 (Trypanosoma brucei [2]): > 10 µM
inhibition of growth at 10 µM (Trypanosoma brucei [3]): 25%
inhibition (INH) [4]: Not Active

SMILES: O=c1c(O)c(-c2ccc3c(c2)OCO3)oc2ccc(Br)cc12
Activity (786-0): Non-Toxic
CC50 [1]: 12.5 to 25 µM
inhibition of growth at 10 µM (Trypanosoma brucei [3]): 38%
inhibition (INH) [4]: Not Active
